Assays:
[1] = biological target: T1, Receptor-type tyrosine-protein kinase FLT3 (Homo sapiens, UniProt P36888); experiment: Inhibition of human FLT3 using EAIYAAPFAKKK as substrate preincubated for 20 mins followed by [gamma-33P]-ATP addition measure after 120 mins by filter binding method
T1 sequence (P36888 whole entry): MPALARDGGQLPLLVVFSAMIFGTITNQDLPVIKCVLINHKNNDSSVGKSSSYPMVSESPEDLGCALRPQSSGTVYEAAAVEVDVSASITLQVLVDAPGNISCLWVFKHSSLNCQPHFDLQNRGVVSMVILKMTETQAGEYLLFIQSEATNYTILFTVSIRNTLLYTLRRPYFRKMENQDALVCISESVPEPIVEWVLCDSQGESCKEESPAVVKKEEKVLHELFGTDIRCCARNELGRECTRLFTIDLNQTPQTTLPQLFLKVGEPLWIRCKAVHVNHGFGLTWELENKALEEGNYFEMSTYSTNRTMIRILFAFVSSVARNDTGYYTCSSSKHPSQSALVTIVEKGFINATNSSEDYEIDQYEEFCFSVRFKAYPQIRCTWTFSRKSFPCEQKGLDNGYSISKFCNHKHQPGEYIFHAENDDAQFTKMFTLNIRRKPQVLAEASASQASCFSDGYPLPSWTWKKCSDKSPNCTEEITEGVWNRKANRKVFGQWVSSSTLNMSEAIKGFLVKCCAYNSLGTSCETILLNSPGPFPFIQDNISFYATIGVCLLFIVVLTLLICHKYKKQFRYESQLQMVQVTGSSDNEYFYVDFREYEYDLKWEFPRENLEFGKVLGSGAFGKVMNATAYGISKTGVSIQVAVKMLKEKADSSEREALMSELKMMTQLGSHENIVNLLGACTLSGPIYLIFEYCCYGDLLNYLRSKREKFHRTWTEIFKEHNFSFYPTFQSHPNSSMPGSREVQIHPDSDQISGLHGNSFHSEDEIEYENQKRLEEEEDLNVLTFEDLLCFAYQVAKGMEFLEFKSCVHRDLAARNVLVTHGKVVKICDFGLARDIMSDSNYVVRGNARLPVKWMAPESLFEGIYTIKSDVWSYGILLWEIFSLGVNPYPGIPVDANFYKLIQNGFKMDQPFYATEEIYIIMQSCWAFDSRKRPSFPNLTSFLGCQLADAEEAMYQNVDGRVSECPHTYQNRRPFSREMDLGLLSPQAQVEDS
Procedure, shortened: (§1)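 Compound preincubated with kinase 20 min at room temperature. Filter-binding read-out, curve-fitted IC50; mean ± SD of three independent experiments.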

CDK2/Cyclin A1 = CDK2/Cyclin A1 (Homo sapiens, UniProt P24941); experiment: Inhibition of human CDK2/Cyclin A1 using histone H1 as substrate preincubated for 20 mins followed by [gamma-33P]-ATP addition measure after 120 mins by filter binding method; format: protein-complex assay; procedure, shortened: as §1
MV4-11 [2] = experiment: Growth inhibition of human MV4-11 cells after 72 hrs by CellTiter-Glo assay; format: functional, cell-based; conditions: MV4-11, 72 h
Procedure, shortened: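 MV4-11 cells grown in IMDM with 10% FBS, 2% L-glutamine and 1% pen/strep at 37 °C, 5% CO2. Seeded at 10000 cells/well and exposed to compound at various concentrations for 72 h. Viability read by CellTiter-Glo luminescence.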

[3] = Lipophilicity, log P of the compound; format: physicochemical; conditions: octanol/water
MV4-11 [4] = experiment: Growth inhibition of human MV4-11 cells at 1 uM after 72 hrs by CellTiter-Glo assay relative to control; format: functional; conditions: MV4-11, 72 h, read-out: GI
[5] = biological target: Receptor-type tyrosine-protein kinase FLT3 (Homo sapiens) (UniProt P36888); experiment: Inhibition of human FLT3 assessed as residual activity at 0.123 uM using EAIYAAPFAKKK as substrate preincubated for 20 mins followed by [gamma-33P]-ATP addition measure after 120 mins by filter binding method relative to control
[6] = biological target: CDK2/Cyclin A1 (Homo sapiens) (UniProt P24941+P78396); experiment: Inhibition of human CDK2/Cyclin A1 assessed as residual activity at 0.123 uM using histone H1 as substrate preincubated for 20 mins followed by [gamma-33P]-ATP addition measure after 120 mins by filter binding method relative to control; format: protein-complex assay
[7] = biological target: Cyclin-dependent kinase 4/cyclin D1 (Homo sapiens, UniProt P11802); experiment: Inhibition of human CDK4/Cyclin D1 using RB protein as substrate preincubated for 20 mins followed by [gamma-33P]-ATP addition measure after 120 mins by filter binding method; format: protein-complex assay
Procedure, shortened: (§2)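 Compound preincubated with kinase 20 min at room temperature. Reaction started with 10 μM [γ-33P]ATP and run 120 min at 25°C. Filter-binding read-out, curve-fitted IC50; mean ± SD of three independent experiments.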

CDK6/cyclin D1 = CDK6/cyclin D1 (Homo sapiens, UniProt Q00534); experiment: Inhibition of human CDK6/Cyclin D1 using RB protein as substrate preincubated for 20 mins followed by [gamma-33P]-ATP addition measure after 120 mins by filter binding method; format: protein-complex assay; procedure, shortened: as §2
Sequence of CDK6/cyclin D1 (P24385 whole entry): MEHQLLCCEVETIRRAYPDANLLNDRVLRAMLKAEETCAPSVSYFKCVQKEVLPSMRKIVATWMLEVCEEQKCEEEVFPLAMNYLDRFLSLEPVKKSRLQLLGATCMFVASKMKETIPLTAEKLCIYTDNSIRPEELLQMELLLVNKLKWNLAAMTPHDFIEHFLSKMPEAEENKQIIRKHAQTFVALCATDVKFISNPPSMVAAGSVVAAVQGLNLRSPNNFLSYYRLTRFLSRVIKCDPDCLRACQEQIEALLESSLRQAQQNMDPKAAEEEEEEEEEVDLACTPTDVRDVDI
Sequence of CDK6/cyclin D1 (Q00534 whole entry): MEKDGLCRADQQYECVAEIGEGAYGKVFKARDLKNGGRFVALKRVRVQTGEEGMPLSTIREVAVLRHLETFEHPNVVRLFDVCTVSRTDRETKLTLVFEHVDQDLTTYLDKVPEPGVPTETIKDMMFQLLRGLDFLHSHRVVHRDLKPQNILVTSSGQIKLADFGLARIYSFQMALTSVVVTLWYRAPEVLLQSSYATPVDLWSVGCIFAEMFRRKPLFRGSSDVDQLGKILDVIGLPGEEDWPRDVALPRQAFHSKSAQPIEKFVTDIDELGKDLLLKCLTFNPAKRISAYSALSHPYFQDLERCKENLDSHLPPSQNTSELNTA

Sequence of Cyclin-dependent kinase 4/cyclin D1 (P11802 whole entry): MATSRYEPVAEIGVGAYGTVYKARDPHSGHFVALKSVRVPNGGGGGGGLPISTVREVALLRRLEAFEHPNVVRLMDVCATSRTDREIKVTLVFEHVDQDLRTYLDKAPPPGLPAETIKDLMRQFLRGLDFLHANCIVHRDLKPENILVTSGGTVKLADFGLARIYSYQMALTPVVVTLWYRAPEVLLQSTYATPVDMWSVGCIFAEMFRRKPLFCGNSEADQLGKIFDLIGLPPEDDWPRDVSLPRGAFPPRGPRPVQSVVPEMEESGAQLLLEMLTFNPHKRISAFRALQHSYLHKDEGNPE
Sequence of Cyclin-dependent kinase 4/cyclin D1 (P24385 whole entry, further chain): as the sequence (P24385 whole entry) above

| SMILES | IC50 [1] [nM] | IC50 (CDK2/Cyclin A1) [nM] | further results |
| --- | --- | --- | --- |
| O=C(Nc1ccc(CNC2CC2)cc1)c1n[nH]cc1Nc1ncnc2sccc12 | 1.05 | 2.05 |  |
| O=C(Nc1ccc(CN2CCNCC2)cc1)c1n[nH]cc1Nc1ncnc2[nH]ccc12 | 1.03 | 4.49 | IC50 (MV4-11 [2]): 53 nM; logP [3]: 1.22 |
| O=C(Nc1c[nH]nc1C(=O)Nc1ccc(CN2CCOCC2)cc1)c1ccccc1 | 42.6 | 318 | IC50 (MV4-11 [2]): 450 nM |
| O=C(Nc1ccc(CN2CCOCC2)cc1)c1n[nH]cc1Nc1ccnc2ccc(Br)cc12 | 16.9 | 24.1 | inhibition of growth at 1 µM (MV4-11 [4]): 93.7% |
| Cc1sc2ncnc(Nc3c[nH]nc3C(=O)Nc3ccc(CN4CCN(C)CC4)cc3)c2c1C | 0.576 | 1.9 |  |
| O=C(Nc1ccc(CN2CCNCC2)cc1)c1n[nH]cc1Nc1ncnc2sccc12 | 0.34 | 2.08 | IC50 (MV4-11 [2]): 19 nM; logP [3]: 2.65 |
| CCN(CC)Cc1ccc(NC(=O)c2n[nH]cc2Nc2ncnc3sccc23)cc1 | 5.36 | 1.59 |  |
| CC(C)c1cc2c(Nc3c[nH]nc3C(=O)Nc3ccc(CN4CCOCC4)cc3)ncnc2s1 | 7.63 | 9.85 | IC50 (MV4-11 [2]): 15 nM |
| CN1CCN(Cc2ccc(NC(=O)c3n[nH]cc3Nc3ccnc4ccccc34)cc2)CC1 |  |  | inhibition of growth at 1 µM (MV4-11 [4]): 98.8%; Activity [5]: 27.7%; Activity [6]: 26.5% |
| CC(C)c1cc2c(Nc3c[nH]nc3C(=O)Nc3ccc(CN4CCN(C)CC4)cc3)ncnc2s1 | 2.31 | 3.89 |  |
| Cc1csc2ncnc(Nc3c[nH]nc3C(=O)Nc3ccc(CN4CCN(C)CC4)cc3)c12 | 0.167 | 4.49 |  |
| CN1CCN(Cc2ccc(NC(=O)c3n[nH]cc3Nc3ncnc4occc34)cc2)CC1 | 2.56 to 2.65 | 16.5 | inhibition of growth at 1 µM (MV4-11 [4]): 94.7%; IC50 [7]: 5.67 nM; IC50 (CDK6/cyclin D1): 5.09 nM |
| CN1CCCN(Cc2ccc(NC(=O)c3n[nH]cc3Nc3ncnc4sccc34)cc2)CC1 | 0.32 | 3.03 |  |
| COc1ccc2c(Nc3c[nH]nc3C(=O)Nc3ccc(CN4CCOCC4)cc3)ccnc2c1 | 97.4 |  | inhibition of growth at 1 µM (MV4-11 [4]): 22.2%; Activity [6]: 75% |
| O=C(Nc1ccc(CN2CCOCC2)cc1)c1n[nH]cc1Nc1nc(Cl)nc2ccccc12 | 0.958 | 58.6 | inhibition of growth at 1 µM (MV4-11 [4]): 91.1% |
| O=C(Nc1ccc(CN2CCOCC2)cc1)c1n[nH]cc1Nc1ncnc2[nH]ccc12 | 2.06 | 7.25 | IC50 (MV4-11 [2]): 21 nM |
| CCc1cc2c(Nc3c[nH]nc3C(=O)Nc3ccc(CN4CCN(C)CC4)cc3)ncnc2s1 | 0.101 | 1.87 |  |

— ChEMBL document CHEMBL4052828, “Discovery of 4-((7H-Pyrrolo[2,3-d]pyrimidin-4-yl)amino)-N-(4-((4-methylpiperazin-1-yl)methyl)phenyl)-1H-pyrazole-3-carboxamide (FN-1501), an FLT3- and CDK-Kinase Inhibitor with Potentially High Efficiency against Acute Myelocytic Leukemia” (J Med Chem, 2018)
